Measurements from ChEMBL document CHEMBL1121867, “Inhibition of separated forms of cyclic nucleotide phosphodiesterase from pig coronary arteries by 1,3-disubstituted and 1,3,8-trisubstituted xanthines” (J Med Chem, 1981).

Experiments:
[1] = Inhibition of Peak I phosphodiesterase from pig coronary arteries; set-up: species or system Sus scrofa; details: read-out: I50
Summary of the method: (§1)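 Separated peak I and peak II phosphodiesterase forms prepared from pig coronary arteries. Hydrolysis of 1 µM cyclic nucleotide substrate was measured at 30 °C for 30 min, with enzyme diluted to give 10-20% hydrolysis without inhibitor. Compounds were added from 30% Me2SO, giving 3% Me2SO final in all tubes, including controls and blanks. I50 was read from concentration-inhibition curves over 10^-7 to 10^-4 M, or to 10^-3 M if soluble.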

[2] = organism: Sus scrofa; test: Inhibition of Peak II phosphodiesterase from pig coronary arteries at 100 uM
[3] = Inhibition of pig coronary artery cAMP-specific phosphodiesterase; set-up: species or system Sus scrofa; details: read-out: I50
Summary of the method: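 Separated peak I and peak II phosphodiesterase forms prepared from pig coronary arteries. Compounds were added from 30% Me2SO, giving 3% Me2SO final in all tubes, including controls and blanks. I50 was read from concentration-inhibition curves over 10^-7 to 10^-4 M, or to 10^-3 M if soluble.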

[4] = organism: Sus scrofa; test: Inhibition of pig coronary artery phosphodiesterase peak I cGMP specific and calmodulin sensitive at 100 uM
[5] = organism: Sus scrofa; test: Inhibition of pig coronary artery phosphodiesterase peak II cyclic AMP specific at 100 uM
[6] = organism: Sus scrofa; test: Inhibition of pig coronary artery phosphodiesterase peak I cGMP specific and calmodulin sensitive; details: concentration not given here; summary of the method: as §1

Row | IC50 [1] [µM] | inhibition [2] [%] | SMILES | also measured
1 | 45 | 12 | CC(C)Cn1c(=O)n(C)c(=O)c2[nH]c(CCC(=O)O)nc21 | 
2 | 1.6 | 33 | CC(C)Cn1c(=O)n(C)c(=O)c2[nH]c(N(C)C)nc21 | 
3 | 9.4 |  | CC(C)Cn1c(=O)n(C)c(=O)c2[nH]c(CO)nc21 | IC50 [3]: 283 µM
4 |  | 23 | Cn1c(=O)c2nc[nH]c2n(CCO)c1=O | inhibition [4]: 30%
5 | 9.8 | 30 | COC(=O)CCc1nc2c(=O)n(C)c(=O)n(CC(C)C)c2[nH]1 | 
6 |  | 27 | CC(=O)OCCn1c(=O)n(C)c(=O)c2nc[nH]c21 | inhibition [4]: 43%
7 | 25 |  | C=CCn1c(=O)n(C)c(=O)c2nc[nH]c21 | IC50 [3]: 52 µM
8 | 1.2 | 39 | CNc1nc2c(=O)n(C)c(=O)n(CC(C)C)c2[nH]1 | 
9 | 10 |  | C=C(C)Cn1c(=O)n(C)c(=O)c2nc[nH]c21 | IC50 [3]: 36 µM
10 |  |  | CC(C)Cn1c(=O)n(C)c(=O)c2[nH]nnc21 | inhibition [4]: 35%; inhibition [5]: 1%
11 | 5.2 |  | COCc1nc2c([nH]1)c(=O)n(C)c(=O)n2CC(C)C | IC50 [3]: 212 µM
12 |  | 1.9 | CC(C)Cn1c(=O)n(CC(=O)O)c(=O)c2[nH]cnc21 | inhibition [6]: 2.4%
13 | 11 | 29 | CC(C)Cn1c(=O)n(C)c(=O)c2[nH]c(CCCO)nc21 | 
14 | 8.9 | 28 | CC(C)Cn1c(=O)n(C)c(=O)c2[nH]c(CCl)nc21 | 
15 | 86 |  | CC(C)CCn1c(=O)c2[nH]cnc2n(CC(C)C)c1=O | IC50 [3]: 17 µM
16 | 6.3 | 21 | CC(C)=CCc1nc2c([nH]1)c(=O)n(C)c(=O)n2CC(C)C | 
17 |  | 42 | C=C(C)Cn1c(=O)n(CCC(C)C)c(=O)c2nc[nH]c21 | inhibition [4]: 38%
18 |  | 40 | COC(=O)Cn1c(=O)c2nc[nH]c2n(CC(C)C)c1=O | inhibition [4]: 26%

Row | SMILES | IC50 [1] [µM] | inhibition [2] [%] | also measured
19 | Cn1c(=O)c2nc[nH]c2n(C)c1=O [THEOPHYLLINE] | 100 |  | 
